Data: publication PMC3055939 (Chemical biology & drug design, 2011)

Assays:
[1] = cited from earlier work
purified PSMA (GCP2) = purified PSMA (GCP2) (Homo sapiens, UniProt Q04609); assay: IC50 determinations for PSMA inhibition; format: biochemical
Summary of the method: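 Purified PSMA (working stock 50 μg/mL) was diluted in 50 mM Tris, pH 7.4, 1% Triton X-100 to give 15–20% substrate conversion without inhibitor. […] Reactions were quenched with 2% TFA in methanol, buffered with K2HPO4, and centrifuged. Product was quantified by HPLC, and IC50 was calculated.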

purified PSMA (GCP2), sequence (Q04609 whole entry): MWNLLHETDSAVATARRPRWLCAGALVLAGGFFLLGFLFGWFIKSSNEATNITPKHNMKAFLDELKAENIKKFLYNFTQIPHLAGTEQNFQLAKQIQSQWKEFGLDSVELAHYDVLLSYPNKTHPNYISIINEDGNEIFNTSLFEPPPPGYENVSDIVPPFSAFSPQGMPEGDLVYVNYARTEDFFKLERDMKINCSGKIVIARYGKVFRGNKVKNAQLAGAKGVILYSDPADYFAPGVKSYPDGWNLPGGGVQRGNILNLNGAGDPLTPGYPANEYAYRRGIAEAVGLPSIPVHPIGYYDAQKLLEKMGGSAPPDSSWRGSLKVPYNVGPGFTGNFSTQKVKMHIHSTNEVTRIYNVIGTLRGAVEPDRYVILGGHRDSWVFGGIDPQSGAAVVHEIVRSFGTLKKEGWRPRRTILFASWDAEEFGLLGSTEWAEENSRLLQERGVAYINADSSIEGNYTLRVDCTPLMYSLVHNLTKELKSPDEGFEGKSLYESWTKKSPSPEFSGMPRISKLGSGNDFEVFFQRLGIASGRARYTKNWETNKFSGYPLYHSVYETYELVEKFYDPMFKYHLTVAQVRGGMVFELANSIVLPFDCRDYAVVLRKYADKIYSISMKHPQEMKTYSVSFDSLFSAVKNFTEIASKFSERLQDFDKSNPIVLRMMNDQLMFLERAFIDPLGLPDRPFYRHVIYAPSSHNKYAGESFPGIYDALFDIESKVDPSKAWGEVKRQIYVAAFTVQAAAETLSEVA

SMILES	oral bioavailability [1]	IC50 (purified PSMA (GCP2))
O=C(O)CCC(CP(=O)(O)O)C(=O)O (centres unmarked) [2-PMPA]	poor oral bioavailability	–
C=CS(=O)(=O)NC(CCC(=O)O)C(=O)O (centres unmarked) [2e, 2-Ethenesulfonylamino-pentanedioic acid]	–	> 100 µM
